Experimental data from ChEMBL document CHEMBL1158729, “Antioxidant phenolic glycosides from Moricandia arvensis” (J Nat Prod, 2005).
Converted amounts (≈) assume the structure as drawn. The source made the active and inactive calls. The rule behind the calls is not given here.

Experiments:
Format in all cases: functional
[1] = Antioxidant activity assessed as ABTS radical scavenging activity after 15 mins by TEAC method
How it was run: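 ABTS radical cation formed from 7 mM ABTS with potassium persulfate (2.4 mM final), held 16 h dark at room temperature, then diluted with water to A734 0.700 ± 0.03. Samples in H2O-EtOH at 5-8 concentrations (0 to 20 µM final). A734 decrease read at 1, 2, 5, 10, 15 min, triplicate, with solvent blanks. Expressed as mM Trolox equivalent to 1.0 mM or 1 mg/mL sample.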

[2] = Antioxidant activity assessed as reduction of […]/ferricyanide complex after 20 mins
How it was run: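 Samples (0.02-1.0 mg) in water, mixed with […] phosphate buffer pH 6.6 and 1% potassium ferricyanide, 20 min at 50 °C. Reaction stopped with 10% TCA, centrifuged, and supernatant mixed with water and 0.1% FeCl3. A700 read against blank. Means of three independent samples fitted by linear regression. IC50 taken as the concentration giving an absorbance change of 0.50. α-Tocopherol and quercetin used as standards.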

[3] = test system: Radical scavenging activity; experiment: Antioxidant activity assessed as DPPH radical scavenging activity at 15 ug/mL after 30 to 45 mins
How it was run: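 Sample added to freshly prepared 0.004% DPPH in MeOH (final-volume ratio 50:950 µL), vortexed 15 s. Absorbance at 515 nm read at room temperature after 30-45 min, once steady state was reached. Triplicate. % inhibition = (1 − As/A0) × 100 against control. α-Tocopherol and quercetin used as standards.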

## COC(=O)/C=C/c1ccc(O[C@@H]2O[C@H](CO)[C@@H](O)[C@H](O)[C@H]2O)c(O)c1
[1]
  Trolox equivalent antioxidant capacity (TEAC): 0.89 mM
[2]
  IC50: 486.2 µg/mL (≈ 1360 µM)

## O=C(O[C@@H]1O[C@H](CO)[C@@H](O)[C@H](O)[C@H]1O)c1ccc(O)cc1
[1]
  Activity: inactive
[2]
  Activity: inactive

## Cc1c(C)c2c(c(C)c1O)CC[C@@](C)(CCC[C@H](C)CCC[C@H](C)CCCC(C)C)O2 [ALPHA-TOCOPHEROL]
[2]
  IC50: 106.9 µg/mL (≈ 248 µM)
[3]
  Activity: 87%

## O=C(/C=C/c1ccc(O[C@@H]2O[C@H](CO)[C@@H](O)[C@H](O)[C@H]2O)c(O)c1)O[C@@H]1O[C@H](CO)[C@@H](O)[C@H](O)[C@H]1O
[1]
  Trolox equivalent antioxidant capacity (TEAC): 1.06 mM
[2]
  IC50: 95.9 µg/mL (≈ 190 µM)

## O=C(/C=C/c1ccc(O)c(O)c1)O[C@@H]1O[C@H](CO)[C@@H](O)[C@H](O)[C@H]1O
[1]
  Trolox equivalent antioxidant capacity (TEAC): 1.91 mM
[2]
  IC50: 33.5 µg/mL (≈ 97.9 µM)
[3]
  Activity: 72%

## O=c1c(O)c(-c2ccc(O)c(O)c2)oc2cc(O)cc(O)c12 [QUERCETIN]
[1]
  Activity: 4.26 mM
[2]
  IC50: 24.4 µg/mL (≈ 80.7 µM)
[3]
  Activity: 87%

## O=C(O[C@@H]1O[C@H](CO)[C@@H](O)[C@H](O)[C@H]1O)c1ccc(O[C@@H]2O[C@H](CO)[C@@H](O)[C@H](O)[C@H]2O)cc1
[1]
  Trolox equivalent antioxidant capacity (TEAC): 0.28 mM
[2]
  IC50: 735.4 µg/mL (≈ 1590 µM)

## C[C@@H]1O[C@@H](Oc2cc(O)c3c(=O)c(O[C@@H]4O[C@H](CO)[C@@H](O)[C@H](O)[C@H]4O)c(-c4ccc(O[C@@H]5O[C@H](CO)[C@@H](O)[C@H](O)[C@H]5O)c(O)c4)oc3c2)[C@H](O)[C@H](O)[C@H]1O [MORICANDIN]
[1]
  Trolox equivalent antioxidant capacity (TEAC): 1.23 mM
[2]
  IC50: 48.1 µg/mL (≈ 62.3 µM)
[3]
  Activity: 60%

## COC(=O)/C=C/c1cc(O)cc(O[C@@H]2O[C@H](CO)[C@@H](O)[C@H](O)[C@H]2O)c1
[1]
  Trolox equivalent antioxidant capacity (TEAC): 0.35 mM
[2]
  IC50: 630.8 µg/mL (≈ 1770 µM)

## OC[C@H]1O[C@@H](OCCc2ccccc2)[C@H](O)[C@@H](O)[C@@H]1O
[1]
  Activity: inactive
[2]
  Activity: inactive
